# Screens deposited in PubChem by The Scripps Research Institute Molecular Screening Center.
# A selection: hits, their analogues and other compounds. The true share with any hit is near 0.74%.
# ASAP1 inh – inhibitors of human ASAP1 ArfGAP activity, primary screen, biochemical, fluorescence polarization. AID 624377, 2012. ASAP1-stimulated ARF1 GTP hydrolysis, GDP FP detection. 0.19% of 360,000 active. inhibition, % at 16.5 µM. Arf-GAP with SH3 domain, ANK repeat and PH domain-containing protein 1 (Homo sapiens), …; in the data active = inhibition above about 25%
# Tn7 DDE FP – inhibitors of Tn7 peptide binding to fibrin DD(E), primary screen, biochemical, fluorescence polarization, human fibrin, Tn7 probe; Fibrinogen beta chain (Homo sapiens), P02675; FP displacement of FITC-Tn7 peptide from fibrin DD(E); 0% = median of compound wells per plate; inhibition, % at 8.3 µM; 0.13% of 370,000 active; AID 720508, 2013;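 active = inhibition above the mean of compounds falling within the control limits plus 3 SD of them, cut at about 14% in these data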
# Target sequence (P02675 whole entry, looked up): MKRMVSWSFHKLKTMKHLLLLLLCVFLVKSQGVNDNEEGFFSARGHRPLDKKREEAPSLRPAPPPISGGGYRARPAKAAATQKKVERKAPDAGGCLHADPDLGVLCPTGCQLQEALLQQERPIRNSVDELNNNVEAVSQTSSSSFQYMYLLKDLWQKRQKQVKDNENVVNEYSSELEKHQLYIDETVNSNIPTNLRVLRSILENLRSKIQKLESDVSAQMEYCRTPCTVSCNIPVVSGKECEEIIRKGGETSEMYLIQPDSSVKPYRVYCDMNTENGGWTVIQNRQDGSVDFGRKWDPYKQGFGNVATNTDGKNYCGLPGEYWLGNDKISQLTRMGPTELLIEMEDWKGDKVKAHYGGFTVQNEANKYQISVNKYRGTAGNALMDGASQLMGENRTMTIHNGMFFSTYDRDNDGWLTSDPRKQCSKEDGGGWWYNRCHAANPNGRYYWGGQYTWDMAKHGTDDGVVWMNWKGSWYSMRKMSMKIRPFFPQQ
#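 assay system = human clot-derived fibrin DD(E) complex | quantity = Fibrin-DD(E) at 2 µM final | timing = 10 min preincubation, 3 h with tracer, room temperature | signal = fluorescence polarization | measure = percent inhibition | benchmarks = high control wells with 10 µM unlabelled Aha-Tn7 peptide (full inhibition) | replicates = singlicate testing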
# ARFGAP1 inh – inhibitors of rat ARFGAP1 GAP activity, primary screen, biochemical, fluorescence polarization, GDP tracer | inhibition, % at 16.5 µM | 0.26% of 360,000 active | Arfgap1-stimulated ARF1 GTP hydrolysis, GDP FP detection;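 active = inhibition above a per-plate limit, mean inhibition of low control wells plus 3 SD, cut at about 25% in these data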
# Target sequence (Q62848 1-136 limits assumed): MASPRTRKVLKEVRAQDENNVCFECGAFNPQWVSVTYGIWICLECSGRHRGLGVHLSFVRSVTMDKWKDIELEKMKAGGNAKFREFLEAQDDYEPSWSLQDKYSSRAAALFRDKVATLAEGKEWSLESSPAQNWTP
#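 System: truncated rat Arfgap1 GAP domain / Medium: HEPES-based buffer, pH 7.5 / Also added: N-terminally truncated human ARF1-GTP substrate / Incubation: enzyme reaction 120 min at 25 °C after 20 min preincubation / Measured by: FP of antibody-bound GDP Alexa 633 tracer, ex 620/em 688 nm / Replicates: singlicate, each compound tested once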
# Tn6 DDE FP – inhibitors of Tn6 peptide binding to fibrin DD(E), primary screen, biochemical, fluorescence polarization, human fibrin, Tn6 probe; Fibrinogen beta chain (Homo sapiens), P02675; Fibrin DD(E) TRITC-Tn6 fluorescence polarization displacement; inhibition, % at 8.3 µM; 0.21% of 370,000 active; AID 720509, 2013;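 active = inhibition above a per-campaign cutoff: mean of compounds within control limits plus 3 SD, cut at about 15% in these data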
# ARFGAP1 confirm – ARFGAP1 inhibitor hit confirmation, biochemical, fluorescence polarization, triplicate | shares compounds with ARFGAP1 inh | ARFGAP1-stimulated ARF1 GTP hydrolysis, GDP tracer FP | inhibition, % at 16.5 µM | 30% of 890 active | AID 651608, 2012;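 active = average inhibition over triplicates above the hit cutoff set in the earlier primary screen, cut at about 25% in these data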
# Tn7 DDE conf – inhibitors of Tn7 peptide binding to fibrin DD(E), confirmation, biochemical, fluorescence polarization, human fibrin, Tn7 probe. shares compounds with Tn7 DDE FP. FP displacement of TRITC-Tn7 peptide from DD(E); 0% set at plate's compound-well median. inhibition, % at 8.3 µM. 5% of 460 active. AID 720628, 2013;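 active = inhibition above the campaign cutoff, the mean of compounds within control limits plus 3 SD, cut at about 14% in these data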;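 also: displacers lower polarization since freed probe rises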
# Tn7 DDE ctr – DD(E)-Tn7 binding inhibition, counter-screen | inhibition, % at 8.3 µM | 3% of 460 active | shares compounds with Tn7 DDE FP | fibrin DD(E), TRITC-Tn7 probe displacement, fluorescence polarization;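 active = inhibition above the cutoff, the mean of compounds lying between the control bounds plus 3 SD of those compounds, cut at about 17% in these data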
# Tn6 DDE ctr – counter-screen hit for Tn6 peptide-fibrin DD(E) binding disruption; inhibition, % at 8.3 µM; 2% of 680 active; shares compounds with Tn6 DDE FP; AID 720621; TRITC-Tn6 fluorescence polarization displacement; 0% = median of compound wells, not DMSO;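 active = inhibition above the mean of test compounds lying between the control limits plus 3 SD of those, cut at about 14% in these data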
# Tn6 DDE conf – inhibitors of Tn6 peptide binding to fibrin DD(E), confirmation, biochemical, fluorescence polarization, human fibrin, Tn6 probe; shares compounds with Tn6 DDE FP; FP displacement of TRITC-Tn6 peptide from DD(E); 0% = per-plate median of test wells; inhibition, % at 8.3 µM; 10% of 680 active; AID 720631, 2013;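 active = inhibition above the mean of compounds lying within the control limits plus 3 SD, cut at about 16% in these data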
# Hits are given with their value; i = inactive; nt = no result given.
SMILES,ASAP1 inh,Tn7 DDE FP,ARFGAP1 inh,Tn6 DDE FP,ARFGAP1 confirm,others
CC(NC1=CC(=O)c2cccnc2C1=O)C(O)c1ccccc1 (stereo unspecified),i,i,27,i,i,
CCC(CC)NC(=O)O[C@H]1CC[C@@]23CCCN2C(=O)CCC[C@H]3[C@H]1C,nt,i,nt,i,nt,
CCCC1CCC2(CCC(=O)N2CCSc2ccccc2)CC1 (stereo unspecified),nt,i,nt,i,nt,
CC(C)(C)c1cc(C(=O)N/N=C/c2ccccc2O)n(-c2ccccc2)n1,i,i,i,i,nt,
COCCCNC(=O)C[C@H]1C[C@@]2(C(=O)OC)C(=C[C@H](COCc3ccccc3)O[C@@H]2C)N(Cc2ccccc2)C1=O,nt,i,nt,i,nt,
CCOC(=O)c1oc2ccccc2c1NC(=O)c1ccc(Cl)s1,i,i,32,i,i,
COc1ccc(/C=C/C(=O)Nc2ccc(S(=O)(=O)N3CCOCC3)cc2)c(OC)c1,i,i,i,i,nt,
COc1ccc(NS(=O)(=O)c2cccc(C(=O)N/N=C(\C)c3ccncc3)c2)cc1,i,i,39,i,i,
N#CCC[C@@H]1CC[C@]2(CCCN(Cc3ccc(Br)cc3)C2)O1,nt,i,nt,i,nt,
O=C(CCNS(=O)(=O)c1ccccc1)OCc1ccc([N+](=O)[O-])cc1,i,i,i,i,nt,
COc1ccc(CNC(=O)CN2C(=O)NC(C)(c3ccc(C(C)(C)C)cc3)C2=O)cc1 (stereo unspecified),i,i,i,i,nt,
O=C(NNC(=S)Nc1ccc(Cl)c(Cl)c1)c1ccccn1,i,i,26,i,i,
COC(=O)C1CN(Cc2cn(Cc3ccc(OC)cc3)nn2)CCS(=O)(=O)N1Cc1ccc(F)cc1 (stereo unspecified),nt,i,nt,i,nt,
CCN1CCN(C(=O)Cn2ncc3c([nH]c4ccc(C)cc43)c2=O)CC1,i,i,25,i,29,
CN(Cc1ccccc1)S(=O)(=O)c1cccc(C(=O)OCc2ccc(Oc3ccccc3)cc2)c1,nt,i,nt,i,nt,
CC(=O)Nc1ccc(OCC(O)Cn2c3ccccc3c3ccccc32)c(C)c1 (stereo unspecified),i,i,25,i,26,
CCOC(=O)NC(Nc1sc2c(c1C(=O)OC)CCN(C)C2)(C(F)(F)F)C(F)(F)F,i,i,i,i,nt,
C[C@H](CO)N1C[C@H](C)[C@@H](CN(C)Cc2ccccc2)Oc2c(NS(=O)(=O)c3ccc(F)cc3)cccc2C1=O,i,i,i,i,nt,
Cc1ccc(S(=O)(=O)Nc2ccccc2C(O)c2ccccc2)cc1 (stereo unspecified),i,i,26,i,i,
COc1ccc2cc3[n+](cc2c1O)CCc1cc2c(cc1-3)OCO2,i,i,i,i,nt,
COc1cc(Cl)cc(/C=N\NC(=O)c2ccc3c(c2)OCO3)c1O,i,i,34,i,43,
NS(=O)(=O)c1ccc(Nc2ccc3cc(S(=O)(=O)N4CCCCC4)ccc3n2)cc1,i,i,47,36,52,Tn6 DDE ctr=i;Tn6 DDE conf=i
CCCCn1c(N)c(N(CCOC)C(=O)c2c(C)noc2C)c(=O)[nH]c1=O,i,i,25,i,i,
COc1ccc2oc(C(=O)OCC(=O)N3CC(C)OC(C)C3)c(C)c2c1 (stereo unspecified),i,i,25,i,i,
COc1cccc(NC(=S)NCc2ccc3c(c2)cc(C)n3C)c1,i,i,i,i,nt,
SMILES,ASAP1 inh,Tn7 DDE FP,ARFGAP1 inh,Tn6 DDE FP,ARFGAP1 confirm,others
COc1ccc(Cn2cc(CN3[C@H](Cc4ccccc4)COc4cc(Br)ccc4S3(=O)=O)nn2)cc1,nt,i,nt,i,nt,
CC1(C)CC(=O)N(CC(=O)N2CCN(Cc3ccccc3)CC2)c2ccccc2S1(=O)=O,nt,i,nt,i,nt,
Cc1ccc(-n2c(SCC(=O)Nc3ccc4c(c3)OCCO4)nnc2-c2cnccn2)cc1,nt,i,nt,i,nt,
CC1CCCCN1C(=O)COC(=O)Cc1c[nH]c2ccccc12 (stereo unspecified),i,15,i,i,nt,Tn7 DDE conf=i;Tn7 DDE ctr=i
CCOc1ccc(CCNC(=O)c2cc3ccsc3n2C)cc1OC,nt,i,nt,i,nt,
COc1ccc(S[C@]2(C(=O)N3CCN(C(C)=O)CC3)CC(=O)N(C(=O)CCc3ccccc3)[C@@H]2c2ccc(OC)cc2)cc1,nt,i,nt,i,nt,
C[C@H](CCCCC1(C)OCCO1)CCC(=O)N(c1ccccc1)c1ccccc1,nt,i,nt,i,nt,
Cc1ccc(C)c(Oc2cc(NC(=O)CCCn3nc(C)c([N+](=O)[O-])c3C)cc([N+](=O)[O-])c2)c1,i,i,26,i,i,
O=C(NCCc1ccc(F)cc1)c1cccc(NC(=O)c2ccccc2)c1,i,i,37,i,i,
COc1ccc2cc(C(=O)Nc3ccc(S(N)(=O)=O)cc3)sc(=O)c2c1OC,i,i,25,18,i,Tn6 DDE ctr=i;Tn6 DDE conf=i
CCOc1ccc(CCN2C(=S)N([C@@H](Cc3ccc(O)cc3)CN3CCC[C@@H]3CN3C(=S)NC[C@@H]3CC(C)C)C[C@@H]2Cc2ccccc2)cc1,i,i,i,i,nt,
Cc1ccc2nc(-c3ccc(SCC(=O)Nc4nnc(C)s4)nc3)[nH]c2c1,i,i,i,i,nt,
O=C(CNc1n[nH]c(=O)[nH]c1=O)N/N=C/c1ccccc1,i,15,i,i,nt,Tn7 DDE conf=i;Tn7 DDE ctr=i
COc1ccc2oc(C(=O)OCC(=O)N3C(C)CCCC3C)c(C)c2c1 (stereo unspecified),i,i,i,i,nt,
OC(CNCCC1C=Nc2ccccc21)Cn1c2ccc(Cl)cc2c2cc(Cl)ccc21 (stereo unspecified),i,i,28,i,42,
